{"data": "Published values from different studies", "note": "Each line is one published result; the experiments were not run side by side."}
{"Structure (SMILES)": "Cc1cc(C)cc(COc2cc3c(cc2OCc2cc(C)cc(C)c2)[C@H]2C[C@](O)(Cc4cn(CCc5ccccc5)nn4)C[C@H](C)N2CC3)c1", "target or system": "ASPC1", "assay": "cell growth or viability, MTT", "measurement": "IC50", "result": "794 nM"}
{"Structure (SMILES)": "COc1ccc(Sc2ccc(C)cc2)c(OC)c1OC", "assay": "tubulin polymerisation, inhibitor, absorbance", "conditions": "pH 6.6", "measurement": "IC50", "result": "> 40000 nM"}
{"Structure (SMILES)": "CC(C)C[C@H](NC(=O)[C@H](Cc1ccccc1)NC(=O)c1cnccn1)B(O)O", "target or system": "HCC1569", "assay": "cell growth or viability, ATP luminescence", "measurement": "IC50", "result": "4.9 nM"}
{"Structure (SMILES)": "COc1ccc(S(=O)(=O)c2ccc(OC)c(OC)c2OC)cc1", "assay": "tubulin polymerisation, inhibitor, absorbance", "conditions": "pH 6.6", "measurement": "IC50", "result": "> 40000 nM"}
{"Structure (SMILES)": "COc1cc(Nc2nccc(-c3cnn4nc(OC)ccc34)n2)cc(C(F)(F)F)c1", "target or system": "ASPC1", "assay": "cell growth or viability, ATP luminescence", "measurement": "IC50", "result": "980 nM"}
{"Structure (SMILES)": "C[C@@H](Oc1cc(-c2cnn(C3CCNCC3)c2)cnc1N)c1c(Cl)ccc(F)c1Cl", "target or system": "KARPAS-299", "assay": "cell growth or viability, MTT", "conditions": "0.04 µg/mL, 72 h", "measurement": "inhibition", "result": "58.8%"}
{"Structure (SMILES)": "Cc1cc(C)cc(COc2cc3c(cc2OCc2cc(C)cc(C)c2)C2CC(O)(Cc4cn(CCCCCCNc5cccc6c5C(=O)N(C5CCC(=O)NC5=O)C6=O)nn4)CC(C)N2CC3)c1 (stereo not shown)", "target or system": "ASPC1", "assay": "cell growth or viability, MTT", "measurement": "IC50", "result": "1080 nM"}
{"Structure (SMILES)": "Cc1ccccc1-n1cc(Cn2c(C(=O)O)nc3ccccc3c2=O)nn1", "target or system": "Nakaseomyces glabratus", "assay": "microbial growth, broth dilution", "system": "ATCC90030", "conditions": "24 h", "measurement": "IC50", "result": "358 µg/mL"}
{"Structure (SMILES)": "COc1ccc(S(=O)(=O)c2ccc(C)cc2)c(OC)c1OC", "assay": "tubulin polymerisation, inhibitor, absorbance", "conditions": "pH 6.6", "measurement": "IC50", "result": "> 40000 nM"}
{"Structure (SMILES)": "Cc1cc(C)cc(COc2cc3c(cc2OCc2cc(C)cc(C)c2)[C@H]2C[C@](O)(Cc4cn(CC56CC7CC(CC(C7)C5)C6)nn4)C[C@H](C)N2CC3)c1", "target or system": "ASPC1", "assay": "cell growth or viability, MTT", "measurement": "IC50", "result": "516 nM"}
{"Structure (SMILES)": "Cc1cc(Nc2ncc(Cl)c(Nc3ccccc3S(=O)(=O)C(C)C)n2)c(OC(C)C)cc1C1CCNCC1", "target or system": "KARPAS-299", "assay": "cell growth or viability, MTT", "conditions": "5 µg/mL, 72 h", "measurement": "inhibition", "result": "97.7%"}
{"Structure (SMILES)": "CCOC(=O)c1nc2ccccc2c(=O)n1Cc1cn(-c2cccc(F)c2)nn1", "target or system": "Nakaseomyces glabratus", "assay": "microbial growth, broth dilution", "system": "ATCC90030", "conditions": "24 h", "measurement": "IC50", "result": "365 µg/mL"}
{"Structure (SMILES)": "C#CC[C@]1(O)C[C@@H]2c3cc(OCc4cc(C)cc(C)c4)c(OCc4cc(C)cc(C)c4)cc3CCN2[C@@H](C)C1", "target or system": "ASPC1", "assay": "cell growth or viability, MTT", "measurement": "IC50", "result": "791 nM"}
